# Source: ChEMBL document CHEMBL1134841, “Antimalarial alkoxylated and hydroxylated chalcones [corrected]: structure-activity relationship analysis” (J Med Chem, 2001)
# Experiments:
# Mus musculus [1] = assay: Ratio of average life span of compound-treated mice (100 mg/kg, ip, 3 days) to that of mice receiving DMSO (T/C-untreated); format: functional
# Method in brief: (§1)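 Swiss albino mice (male, 4 weeks, ~25 g) inoculated ip with 10^7 P. berghei ANKA parasitized erythrocytes (day 0). Test compound 100 mg/kg/day ip in DMSO, days 1–3, three mice per compound. Control infected groups: DMSO or 4'-butoxy-2,4-dimethoxychalcone (100 mg/kg in DMSO, ip, days 1–3), or chloroquine (52 mg/kg ip in 0.5% Tween buffer pH 7.4, day 1). Survival followed; ratio of mean life spans.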
# Plasmodium falciparum = assay: Inhibition of [3H]hypoxanthine incorporation in Plasmodium falciparum K1; format: functional, organism-based; conditions: Plasmodium falciparum, 48 h
# Method in brief: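 K1 (chloroquine-resistant) parasites cultured in RPMI-1640 with 5% sodium bicarbonate and 10% type O human serum. DMSO stocks were serially diluted 10-fold in medium, covering a 10^6-fold range. Infected erythrocytes at 1–2% parasitemia and 1.5% hematocrit were incubated at 37 °C in a candle jar for 24 h. [3H]hypoxanthine was then added for a further 24 h, cells harvested and scintillation counted. IC50 from nonlinear logistic fit versus untreated control.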
# [2] = Ratio of average life span of compound-treated mice (100 mg/kg, ip, 3 days) to that of mice treated with chloroquine (T/C-CQ); format: functional; method in brief: as §1
# Mus musculus [3] = assay: Ratio of average life span of compound-treated mice (100 mg/kg, ip, 3 days) to that of mice treated with 4''-butoxy-2,4-dimethoxychalcone (comp.41); format: functional; method in brief: as §1
Compound,T/C untreated (Mus musculus [1]),IC50 (Plasmodium falciparum) [µM],T/C-CQ [2],T/C 41 (Mus musculus [3])
COc1ccc(C(=O)/C=C/c2ccc(C(F)(F)F)cc2)c(OC)c1,1.67,5.9,0.84,1.67
COc1ccc(C(=O)/C=C/c2ccc(F)cc2)cc1,2.2,14.4,1.22,1.83
COc1ccc(C(=O)/C=C/c2ccc(Cl)cc2Cl)c(OC)c1OC,0.94,5.4,0.48,0.94
COc1ccc(C(=O)/C=C/c2ccc(F)cc2F)c(OC)c1,1.04,6.2,0.52,1.04
COc1ccc(C(=O)/C=C/c2cnc3ccccc3c2)c(OC)c1OC,1.91,2,0.96,1.91
CN(C)c1ccc(/C=C/C(=O)c2ccc(O)cc2)cc1,0.94,17.7,0.47,0.99
O=C(/C=C/c1ccc(Cl)cc1)c1ccc(O)cc1O,1.41,12.3,0.71,1.48
O=C(/C=C/c1ccc(F)cc1F)c1ccc(O)cc1O,1.73,16,1.23,1.78
O=C(/C=C/c1ccccn1)c1ccc(O)cc1,0.99,16.3,0.49,1.03
O=C(/C=C/c1ccc(Cl)cc1Cl)c1ccc(O)cc1O,1.32,68.5,0.94,1.36
O=C(/C=C/c1cnc2ccccc2c1)c1ccc(O)cc1O,1.08,16.1,0.77,1.11
COc1ccc(C(=O)/C=C/c2ccc(Cl)c(Cl)c2)c(OC)c1OC,1.47,14.5,0.8,1.53
COc1ccc(C(=O)/C=C/c2ccc(C(F)(F)F)cc2)c(OC)c1OC,1.46,3,0.74,1.46
COc1ccc(C(=O)/C=C/c2ccc(OC)cc2OC)cc1,0.92,6.4,0.46,0.97
O=C(/C=C/c1ccccn1)c1ccc(O)cc1O,1.47,19.7,0.81,0.93
